Assay results published in ChEMBL document CHEMBL4219118, “Cathepsin B inhibitors: Further exploration of the nitroxoline core” (Bioorg Med Chem Lett, 2018).
The source made the active and inactive calls. No cut-off for these calls is given here.

Experiments:
Cathepsin B [1] = biological target: T1, Cathepsin B (Homo sapiens, UniProt P07858); assay: Mixed inhibition of recombinant human cathepsin B endopeptidase activity assessed as inhibitory constant for enzyme-inhibitor complex using Z-Arg-Arg-AMC as substrate in presence of pH 6 phosphate buffer by fluorescence assay
Cathepsin B [2] = biological target: T1, Cathepsin B; assay: Mixed inhibition of recombinant human cathepsin B endopeptidase activity assessed as inhibitory constant for enzyme-substrate-inhibitor complex using Z-Arg-Arg-AMC as substrate in presence of pH 6 phosphate buffer by fluorescence assay
Cathepsin B [3] = biological target: T1, Cathepsin B; assay: Mixed inhibition of recombinant human cathepsin B exopeptidase activity assessed as inhibitory constant for enzyme-inhibitor complex using Abz-Gly-Ile-Val-Arg-Ala-Lys(Dnp)-OH as substrate in presence of pH 5 acetate buffer by fluorescence assay
Cathepsin B [4] = biological target: T1, Cathepsin B; assay: Mixed inhibition of recombinant human cathepsin B exopeptidase activity assessed as inhibitory constant for enzyme-substrate-inhibitor complex using Abz-Gly-Ile-Val-Arg-Ala-Lys(Dnp)-OH as substrate in presence of pH 5 acetate buffer by fluorescence assay
Cathepsin B [5] = biological target: T1, Cathepsin B; assay: Competitive inhibition of recombinant human cathepsin B endopeptidase activity assessed as inhibitory constant for enzyme-inhibitor complex using Z-Arg-Arg-AMC as substrate in presence of pH 4.5 acetate buffer by fluorescence assay; details: read-out: Ki
Procedure, shortened: (§1)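 Recombinant cathepsin B endopeptidase activity assayed with the small substrate Z-Arg-Arg-AMC at pH 4.5. Acidic conditions chosen to shift the enzyme toward the closed (exopeptidase) conformation. Ki reported.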

Cathepsin B [6] = biological target: T1, Cathepsin B; assay: Inhibition of cathepsin B in human MCF-10A neoT cells assessed as proteolysis of extracellular membrane by measuring decrease in extracellular degradation of DQ-collagen 4 at 2.5 uM incubated for 6 hrs measured for 2 hrs by fluorescence based spectrofluorimetric assay; format: cell-based
Procedure, shortened: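 MCF-10A neoT cells (5 × 10⁴) exposed to compound or DMSO vehicle control with DQ-collagen IV. Fluorescence of the extracellular cleavage product measured by spectrofluorimetry. Mean ± SEM of n = 3 experiments, each in six replicates.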

Cathepsin B [7] = biological target: T1, Cathepsin B; assay: (§2) Inhibition of cathepsin B in human MCF-10A neoT cells assessed as proteolysis of extracellular membrane by measuring decrease in intracellular degradation of DQ-collagen 4 at 25 uM incubated for 2 hrs followed by DQ-collagen addition measured for 2 hrs by propidium iodide staining based flow cytometry relative to control; format: cell-based
Procedure, shortened: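 Intracellular DQ-collagen IV degradation in MCF-10A neoT cells (6 × 10⁴) treated with compound or DMSO, read by flow cytometry. Unlabeled cells served as background. Reduction in intracellular signal reported against DMSO as mean ± SEM, n = 3 experiments, each in duplicate.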

Pro-cathepsin H [8] = biological target: T2, Pro-cathepsin H (Homo sapiens, UniProt P09668); assay: Non-competitive inhibition of human liver cathepsin H assessed as inhibitory constant for enzyme-inhibitor complex using R-AMC as substrate in presence of pH 6 phosphate buffer by fluorescence assay
T2 sequence (P09668 whole entry): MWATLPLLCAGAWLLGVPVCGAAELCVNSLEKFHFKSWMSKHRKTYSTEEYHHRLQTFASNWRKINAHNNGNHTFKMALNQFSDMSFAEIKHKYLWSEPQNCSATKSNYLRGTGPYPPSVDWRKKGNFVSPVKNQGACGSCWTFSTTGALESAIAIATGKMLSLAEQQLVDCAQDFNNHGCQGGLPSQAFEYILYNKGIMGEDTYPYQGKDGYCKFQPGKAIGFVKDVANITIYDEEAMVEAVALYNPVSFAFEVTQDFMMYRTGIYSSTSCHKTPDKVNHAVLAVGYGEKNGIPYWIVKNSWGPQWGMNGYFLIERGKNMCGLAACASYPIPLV

Pro-cathepsin H [9] = biological target: T2, Pro-cathepsin H; assay: Non-competitive inhibition of human liver cathepsin H assessed as inhibitory constant for enzyme-substrate-inhibitor complex using R-AMC as substrate in presence of pH 6 phosphate buffer by fluorescence assay
Procathepsin L = Procathepsin L (Homo sapiens, UniProt P07711); assay: Competitive inhibition of recombinant human cathepsin L expressed in Escherichia coli assessed as inhibitory constant for enzyme-inhibitor complex using Z-FR-AMC as substrate in presence of pH 6 phosphate buffer by fluorescence assay
MCF-10A-neoT [10] = assay: Antiinvasive activity against human MCF10AneoT cells at 2.5 uM incubated for 1 hr measured every 15 mins for 72 hrs by real time xCELLigence assay relative to control; format: functional, cell-based
Procedure, shortened: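 MCF-10A neoT cells (3 × 10⁴) seeded on Matrigel-coated (1 mg/mL) upper compartments of CIM-plates. Compound or DMSO (0.05%) added to growth medium in both upper and lower compartments. Invasion followed by impedance (cell index) for 72 h. Slopes (1/h) between 4 and 14 h converted to percentage invasion versus DMSO. Means of n = 2, each run in triplicate.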

MCF-10A-neoT [11] = assay: Cytotoxicity against human MCF10AneoT cells assessed as decrease in cell viability after 72 hrs by MTS assay; format: cell-based
U-87 MG = assay: Cytotoxicity against human U87MG cells assessed as decrease in cell viability after 72 hrs by MTS assay; format: cell-based; details: u-87mg atcc
Cathepsin B [12] = biological target: T1, Cathepsin B; assay: Non-competitive inhibition of recombinant human cathepsin B exopeptidase activity assessed as inhibitory constant for enzyme-inhibitor complex using Abz-Gly-Ile-Val-Arg-Ala-Lys(Dnp)-OH as substrate in presence of pH 5 acetate buffer by fluorescence assay
Cathepsin B [13] = biological target: T1, Cathepsin B; assay: Non-competitive inhibition of recombinant human cathepsin B exopeptidase activity assessed as inhibitory constant for enzyme-substrate-inhibitor complex using Abz-Gly-Ile-Val-Arg-Ala-Lys(Dnp)-OH as substrate in presence of pH 5 acetate buffer by fluorescence assay
Cathepsin B [14] = biological target: T1, Cathepsin B; assay: Uncompetitive inhibition of recombinant human cathepsin B endopeptidase activity assessed as inhibitory constant for enzyme-substrate-inhibitor complex using Z-Arg-Arg-AMC as substrate in presence of pH 6 phosphate buffer by fluorescence assay
Cathepsin B [15] = biological target: T1, Cathepsin B; assay: Uncompetitive inhibition of recombinant human cathepsin B exopeptidase activity assessed as inhibitory constant for enzyme-substrate-inhibitor complex using Abz-Gly-Ile-Val-Arg-Ala-Lys(Dnp)-OH as substrate in presence of pH 5 acetate buffer by fluorescence assay
Cathepsin B [16] = biological target: T1, Cathepsin B; assay: Inhibition of recombinant human cathepsin B endopeptidase activity assessed as inhibitory constant for enzyme-inhibitor complex using Z-Arg-Arg-AMC as substrate in presence of pH 4.5 acetate buffer by fluorescence assay; procedure, shortened: as §1
Cathepsin B [17] = biological target: T1, Cathepsin B; assay: Inhibition of recombinant human cathepsin B endopeptidase activity assessed as inhibitory constant for enzyme-substrate-inhibitor complex using Z-Arg-Arg-AMC as substrate in presence of pH 6 phosphate buffer by fluorescence assay
Cathepsin B [18] = biological target: T1, Cathepsin B; assay: Inhibition of cathepsin B in human MCF-10A neoT cells assessed as proteolysis of extracellular membrane by measuring decrease in extracellular degradation of DQ-collagen 4 at 5 uM incubated for 6 hrs measured for 2 hrs by fluorescence based spectrofluorimetric assay relative to control; format: cell-based
Procedure, shortened: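 MCF-10A neoT cells (5 × 10⁴) incubated with DQ-collagen IV in the presence of compound or DMSO. Extracellular degradation product read by spectrofluorimetry. Mean of n = 3, six replicates per experiment.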

Cathepsin B [19] = biological target: T1, Cathepsin B; assay: as §2, with “50” for “25”; format: cell-based
Procedure, shortened: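 MCF-10A neoT cells (6 × 10⁴) treated with compound or DMSO. Intracellular DQ-collagen IV degradation measured by flow cytometry, with unlabeled cells as background. Reduction expressed versus DMSO. Mean of n = 3, run in duplicate.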

Cathepsin B [20] = biological target: T1, Cathepsin B; assay: Inhibition of recombinant human cathepsin B endopeptidase activity assessed as residual activity at 50 uM using Z-Arg-Arg-AMC as substrate in presence of pH 6 phosphate buffer by fluorescence assay relative to control
Cathepsin B [21] = biological target: T1, Cathepsin B; assay: Inhibition of recombinant human cathepsin B exopeptidase activity assessed as residual activity at 50 uM using Abz-Gly-Ile-Val-Arg-Ala-Lys(Dnp)-OH as substrate in presence of pH 5 acetate buffer by fluorescence assay relative to control

Chain of Procathepsin L (P07711 whole entry): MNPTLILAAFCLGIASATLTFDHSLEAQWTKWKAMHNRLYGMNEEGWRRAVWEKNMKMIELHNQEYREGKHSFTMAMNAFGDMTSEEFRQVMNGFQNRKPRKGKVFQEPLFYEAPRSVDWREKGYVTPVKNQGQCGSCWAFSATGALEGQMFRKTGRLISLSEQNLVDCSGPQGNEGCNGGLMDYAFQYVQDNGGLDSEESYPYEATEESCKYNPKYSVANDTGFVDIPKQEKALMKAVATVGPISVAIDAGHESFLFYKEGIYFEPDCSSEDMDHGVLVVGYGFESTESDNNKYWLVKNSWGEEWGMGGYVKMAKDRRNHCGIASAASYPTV

## Cc1ccc2c([N+](=O)[O-])ccc(O)c2n1
Cathepsin B [1]
  Ki: 181 µM
Cathepsin B [2]
  Ki: 99 µM
Cathepsin B [3]
  Ki: 469 µM
Cathepsin B [4]
  Ki: 77 µM
Cathepsin B [5]
  Ki: 153 µM
Cathepsin B [6]
  inhibition: Active
Cathepsin B [7]
  inhibition: 80%
Pro-cathepsin H [8]
  Ki: 89 µM
Pro-cathepsin H [9]
  Ki: 89 µM
Procathepsin L
  Ki: 122 µM
MCF-10A-neoT [10]
  Activity: inactive
MCF-10A-neoT [11]
  Activity: Non-Toxic
U-87 MG
  Activity: Non-Toxic

## CC1CCN(C(=O)c2cc([N+](=O)[O-])c3cccnc3c2O)CC1
Cathepsin B [1]
  Ki: 143 µM
Cathepsin B [2]
  Ki: 94 µM
Cathepsin B [12]
  Ki: 162 µM
Cathepsin B [13]
  Ki: 162 µM

## CC(=O)c1ccc(-c2occc2-c2ccc([N+](=O)[O-])c3cccnc23)cc1
Cathepsin B [14]
  Ki: 46 µM
Cathepsin B [15]
  Ki: 11 µM
Cathepsin B [16]
  Ki: Not Active
Cathepsin B [17]
  Ki: Not Active

## N#CCN(Cc1ccccc1)C(=O)c1cc([N+](=O)[O-])c2cccnc2c1O
Cathepsin B [1]
  Ki: 182 µM
Cathepsin B [2]
  Ki: 64 µM
Cathepsin B [3]
  Ki: 185 µM
Cathepsin B [4]
  Ki: 32 µM
Cathepsin B [5]
  Ki: 132 µM
Cathepsin B [18]
  inhibition: 60%
Cathepsin B [19]
  inhibition: < 10%
MCF-10A-neoT [11]
  Activity: Non-Toxic
U-87 MG
  Activity: Non-Toxic

## N#CCN(Cc1ccccc1)C(=O)c1ccc2c([N+](=O)[O-])ccc(O)c2n1
Cathepsin B [14]
  Ki: 34 µM
Cathepsin B [3]
  Ki: 156 µM
Cathepsin B [4]
  Ki: 18 µM

## O=C(c1cc([N+](=O)[O-])c2cccnc2c1O)N1CCCCC1
Cathepsin B [1]
  Ki: 311 µM
Cathepsin B [2]
  Ki: 171 µM
Cathepsin B [12]
  Ki: 364 µM
Cathepsin B [13]
  Ki: 364 µM

## N#Cc1ccc2c([N+](=O)[O-])cc([N+](=O)[O-])c(O)c2n1
Cathepsin B [14]
  Ki: 39 µM
Cathepsin B [12]
  Ki: 192 µM
Cathepsin B [13]
  Ki: 192 µM

## N#CC1(NC(=O)c2ccc3c([N+](=O)[O-])ccc(O)c3n2)CC1
Cathepsin B [1]
  Ki: 157 µM
Cathepsin B [2]
  Ki: 66 µM
Cathepsin B [12]
  Ki: 154 µM
Cathepsin B [13]
  Ki: 154 µM

## O=[N+]([O-])c1ccc(O)c2ncccc12
Cathepsin B [20]
  Activity: 21.9%
Cathepsin B [21]
  Activity: 24.7%

## N#Cc1ccc2c([N+](=O)[O-])ccc(O)c2n1
Cathepsin B [1]
  Ki: 142 µM
Cathepsin B [2]
  Ki: 68 µM
Cathepsin B [12]
  Ki: 214 µM
Cathepsin B [5]
  Ki: 123 µM
Cathepsin B [13]
  Ki: 214 µM

## CC(=O)c1ccc(-c2cc(-c3ccc([N+](=O)[O-])c4cccnc34)c(-c3ccc(C(C)=O)cc3)o2)cc1
Cathepsin B [14]
  Ki: 39 µM
Cathepsin B [15]
  Ki: 13 µM
Cathepsin B [16]
  Ki: Not Active
Cathepsin B [17]
  Ki: Not Active
